Data as given in ChEMBL document CHEMBL4196248, “Callyspongidic Acids: Amphiphilic Diacids from the Tropical Eastern Pacific Sponge Callyspongia cf. californica” (J Nat Prod, 2018).
The source made the active and inactive calls. The rule behind the calls is not given here.

Experiments:
Escherichia coli [1] = test: Antimicrobial activity against Escherichia coli ATCC 25922 at 32 ug/ml measured after 20 hrs by spectrophotometric method; format: functional, organism-based
How it was run: (§1)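 Whole-cell growth-inhibition panel: Gram-negative E. coli ATCC25922, K. pneumoniae ATCC700603, P. aeruginosa PAO1 and A. baumannii CL5973, plus fungi A. fumigatus ATCC46645 and C. albicans ATCC64124. Method follows earlier-described protocols. Highest concentration tested 32 μg/mL.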

A2058 = test: Cytotoxicity against human A2058 cells measured after 24 hrs by MTT assay; format: functional, cell-based; settings: A2058, 24 h
How it was run: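 Human-derived A2058 epithelial melanoma cells, run alongside a panel of other human tumour lines by a previously reported protocol; IC50 values derived.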

Aspergillus fumigatus [2] = test: Antimicrobial activity against Aspergillus fumigatus ATCC 46645 at 32 ug/ml measured after 30 hrs by resazurin dye based assay; format: functional, organism-based; how it was run: as §1
Candida albicans [3] = test: Antimicrobial activity against Candida albicans ATCC 64124 at 32 ug/ml measured after 20 hrs by spectrophotometric method; format: functional, organism-based; how it was run: as §1
Klebsiella pneumoniae [4] = test: Antimicrobial activity against Klebsiella pneumoniae ATCC 700603 at 32 ug/ml measured after 20 hrs by spectrophotometric method; format: functional, organism-based; how it was run: as §1
Acinetobacter baumannii [5] = test: Antimicrobial activity against Acinetobacter baumannii CL5973 at 32 ug/ml measured after 20 hrs by spectrophotometric method; format: functional, organism-based; how it was run: as §1
Staphylococcus aureus [6] = test: Antimicrobial activity against methicillin-resistant Staphylococcus aureus MB5393 at 32 ug/ml measured after 20 hrs by spectrophotometric method; format: functional, organism-based
Staphylococcus aureus [7] = test: Antimicrobial activity against methicillin-sensitive Staphylococcus aureus ATCC 29213 at 32 ug/ml measured after 20 hrs by spectrophotometric method; format: functional, organism-based
Pseudomonas aeruginosa [8] = test: Antimicrobial activity against Pseudomonas aeruginosa PAO1 at 32 ug/ml measured after 20 hrs by spectrophotometric method; format: functional, organism-based; how it was run: as §1
Klebsiella pneumoniae [9] = test: Antimicrobial activity against Klebsiella pneumoniae ATCC 700603 at 4 ug/ml measured after 20 hrs by spectrophotometric method; format: functional, organism-based
Candida albicans [10] = test: Antimicrobial activity against Candida albicans ATCC 64124 at 4 ug/ml measured after 20 hrs by spectrophotometric method; format: functional, organism-based
Aspergillus fumigatus [11] = test: Antimicrobial activity against Aspergillus fumigatus ATCC 46645 at 4 ug/ml measured after 30 hrs by resazurin dye based assay; format: functional, organism-based
Acinetobacter baumannii [12] = test: Antimicrobial activity against Acinetobacter baumannii CL5973 at 4 ug/ml measured after 20 hrs by spectrophotometric method; format: functional, organism-based
Pseudomonas aeruginosa [13] = test: Antimicrobial activity against Pseudomonas aeruginosa PAO1 at 4 ug/ml measured after 20 hrs by spectrophotometric method; format: functional, organism-based
Staphylococcus aureus [14] = test: Antimicrobial activity against methicillin-sensitive Staphylococcus aureus ATCC 29213 at 4 ug/ml measured after 20 hrs by spectrophotometric method; format: functional, organism-based
Staphylococcus aureus [15] = test: Antimicrobial activity against methicillin-resistant Staphylococcus aureus MB5393 at 4 ug/ml measured after 20 hrs by spectrophotometric method; format: functional, organism-based
Escherichia coli [16] = test: Antimicrobial activity against Escherichia coli ATCC 25922 at 4 ug/ml measured after 20 hrs by spectrophotometric method; format: functional, organism-based

Compound	Activity (Escherichia coli [1])	IC50 (A2058) [µM]	Activity (Aspergillus fumigatus [2])	Activity (Candida albicans [3])	Activity (Klebsiella pneumoniae [4])	Activity (Acinetobacter baumannii [5])	Activity (Staphylococcus aureus [6])	Activity (Staphylococcus aureus [7])	Activity (Pseudomonas aeruginosa [8])	Activity (Klebsiella pneumoniae [9])	Activity (Candida albicans [10])	Activity (Aspergillus fumigatus [11])	Activity (Acinetobacter baumannii [12])	Activity (Pseudomonas aeruginosa [13])	Activity (Staphylococcus aureus [14])	Activity (Staphylococcus aureus [15])	Activity (Escherichia coli [16])
CCCCCCCCCC[C@H](C(=O)O)[C@@](O)(Cc1ccc(O)cc1)C(=O)O	inactive	26	inactive	inactive	inactive	inactive	inactive	inactive	inactive	–	–	–	–	–	–	–	–
CCCCCCCCCCC[C@H](C(=O)O)[C@@](O)(Cc1ccc(O)cc1)C(=O)O	–	3.2	–	–	–	–	–	–	–	inactive	inactive	inactive	inactive	inactive	inactive	inactive	inactive
CCCCCCCCCCCC[C@H](C(=O)O)[C@@](O)(Cc1ccc(O)cc1)C(=O)O	inactive	30	inactive	inactive	inactive	inactive	inactive	inactive	inactive	–	–	–	–	–	–	–	–
CCCCCC/C=C\CCCC[C@H](C(=O)O)[C@@](O)(Cc1ccc(O)cc1)C(=O)O	inactive	> 30	inactive	inactive	inactive	inactive	inactive	inactive	inactive	–	–	–	–	–	–	–	–
